# Experimental data from ChEMBL document CHEMBL5376013, “Design, synthesis and biological evaluation of novel morpholinopyrimidine-5-carbonitrile derivatives as dual PI3K/mTOR inhibitors” (RSC Med Chem, 2024).
# Legend:
# Format in all cases: functional
# Settings in all cases: read-out: GI
# OVCAR-4 = test: Antitumor activity against human OVCAR-4 cells assessed as growth inhibition at 10 uM relative to control
# Outline: (§1)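 After drug addition, plates were incubated 48 h at 37 °C under 5% CO2. Adherent cells were fixed with cold TCA (10% final, 60 min, 4 °C) and suspension cells with 16% final TCA. Staining used 0.4% SRB in 1% acetic acid, solubilized in 10 mM trizma, read at A515. Percent growth was calculated from time-zero, control and treated absorbances.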
# MOLT-4 = test: Antitumor activity against human MOLT-4 cells assessed as growth inhibition at 10 uM relative to control; outline: as §1
# K562 = test: Antitumor activity against human K562 cells assessed as growth inhibition at 10 uM relative to control; outline: as §1
# SW-620 = test: Antitumor activity against human SW-620 cells assessed as growth inhibition at 10 uM relative to control
# Outline: (§2)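 Drug exposure 48 h at 37 °C, 5% CO2. Adherent cells fixed with cold TCA (10% final), suspension cells with TCA (16% final). Stained with 0.4% SRB in 1% acetic acid, dissolved in 10 mM Tris, A515. Growth relative to time-zero and untreated control.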
# HOP-92 = test: Antitumor activity against human HOP-92 cells assessed as growth inhibition at 10 uM relative to control; outline: as §1
# OVCAR-3 = test: Antitumor activity against human OVCAR-3 cells assessed as growth inhibition at 10 uM relative to control; outline: as §1
# SN12C = test: Antitumor activity against human SN12C cells assessed as growth inhibition at 10 uM relative to control; outline: as §2
# T47D = test: Antitumor activity against human T47D cells assessed as growth inhibition at 10 uM relative to control; outline: as §2
# UACC-62 = test: Antitumor activity against human UACC-62 cells assessed as growth inhibition at 10 uM relative to control; outline: as §2
# RXF 393 = test: Antitumor activity against human RXF 393 cells assessed as growth inhibition at 10 uM relative to control; outline: as §1
# NCI-H522 = test: Antitumor activity against human NCI-H522 cells assessed as growth inhibition at 10 uM relative to control; outline: as §1
# SK-OV-3 = test: Antitumor activity against human SK-OV-3 cells assessed as growth inhibition at 10 uM relative to control; outline: as §2
# SK-MEL-2 = test: Antitumor activity against human SK-MEL-2 cells assessed as growth inhibition at 10 uM relative to control; outline: as §1
# NCI-H23 = test: Antitumor activity against human NCI-H23 cells assessed as growth inhibition at 10 uM relative to control; outline: as §1
# MDA-MB-468 = test: Antitumor activity against human MDA-MB-468 cells assessed as growth inhibition at 10 uM relative to control; outline: as §1
# KM12 = test: Antitumor activity against human KM12 cells assessed as growth inhibition at 10 uM relative to control; outline: as §1
# COLO 205 = test: Antitumor activity against human COLO 205 cells assessed as growth inhibition at 10 uM relative to control; outline: as §1
# NCI-H226 = test: Antitumor activity against human NCI-H226 cells assessed as growth inhibition at 10 uM relative to control; outline: as §1
# SF-268 = test: Antitumor activity against human SF-268 cells assessed as growth inhibition at 10 uM relative to control; outline: as §1
# SK-MEL-5 = test: Antitumor activity against human SK-MEL-5 cells assessed as growth inhibition at 10 uM relative to control; outline: as §2
# 786-0 = test: Antitumor activity against human 786-0 cells assessed as growth inhibition at 10 uM relative to control; outline: as §1
# HT-29 = test: Antitumor activity against human HT-29 cells assessed as growth inhibition at 10 uM relative to control; outline: as §1
# HCT-15 = test: Antitumor activity against human HCT-15 cells assessed as growth inhibition at 10 uM relative to control; outline: as §1
# Malme-3M = test: Antitumor activity against human Malme-3M cells assessed as growth inhibition at 10 uM relative to control; outline: as §1
# U-251 = test: Antitumor activity against human U-251 cells assessed as growth inhibition at 10 uM relative to control; outline: as §2
# ACHN = test: Antitumor activity against human ACHN cells assessed as growth inhibition at 10 uM relative to control; outline: as §1
# SNB-19 = test: Antitumor activity against human SNB-19 cells assessed as growth inhibition at 10 uM relative to control; outline: as §2
# LOX IMVI = test: Antitumor activity against human LOX IMVI cells assessed as growth inhibition at 10 uM relative to control; outline: as §1
# CAKI-1 = test: Antitumor activity against human CAKI-1 cells assessed as growth inhibition at 10 uM relative to control; outline: as §1
# NCI/ADR-RES = test: Antitumor activity against human NCI-ADR-RES cells assessed as growth inhibition at 10 uM relative to control; outline: as §1
# UACC-257 = test: Antitumor activity against human UACC-257 cells assessed as growth inhibition at 10 uM relative to control; outline: as §2
# SR = test: Antitumor activity against human SR cells assessed as growth inhibition at 10 uM relative to control; outline: as §2
# A549 = test: Antitumor activity against human A549 cells assessed as growth inhibition at 10 uM relative to control; outline: as §1
# MDA-MB-231 = test: Antitumor activity against human MDA-MB-231 cells assessed as growth inhibition at 10 uM relative to control; outline: as §1
# UO-31 = test: Antitumor activity against human UO-31 cells assessed as growth inhibition at 10 uM relative to control; outline: as §2
# SF-539 = test: Antitumor activity against human SF-539 cells assessed as growth inhibition at 10 uM relative to control; outline: as §1
# HCT-116 = test: Antitumor activity against human HCT-116 cells assessed as growth inhibition at 10 uM relative to control; outline: as §1
# SNB-75 = test: Antitumor activity against human SNB-75 cells assessed as growth inhibition at 10 uM relative to control; outline: as §2
# HOP-62 = test: Antitumor activity against human HOP-62 cells assessed as growth inhibition at 10 uM relative to control; outline: as §1
# BT-549 = test: Antitumor activity against human BT-549 cells assessed as growth inhibition at 10 uM relative to control; outline: as §1
# SK-MEL-28 = test: Antitumor activity against human SK-MEL-28 cells assessed as growth inhibition at 10 uM relative to control; outline: as §2
# RPMI-8226 = test: Antitumor activity against human RPMI-8226 cells assessed as growth inhibition at 10 uM relative to control; outline: as §1
# CCRF-CEM = test: Antitumor activity against human CCRF-CEM cells assessed as growth inhibition at 10 uM relative to control; outline: as §1
# DU-145 = test: Antitumor activity against human DU-145 cells assessed as growth inhibition at 10 uM relative to control; outline: as §1
# MCF7 = test: Antitumor activity against human MCF7 cells assessed as growth inhibition at 10 uM relative to control; outline: as §1
# PC-3 = test: Antitumor activity against human PC-3 cells assessed as growth inhibition at 10 uM relative to control; outline: as §1
structure (smiles),measurement,setting,value
N#Cc1c(-c2ccc(Cl)cc2)nc(NN2C(=O)c3ccccc3C2=O)nc1N1CCOCC1,inhibition of growth at 10 µM,OVCAR-4,< 1%
same,inhibition of growth at 10 µM,MOLT-4,< 1%
same,inhibition of growth at 10 µM,K562,< 1%
same,inhibition of growth at 10 µM,SW-620,< 1%
same,inhibition of growth at 10 µM,HOP-92,< 1%
same,inhibition of growth at 10 µM,OVCAR-3,< 1%
same,inhibition of growth at 10 µM,SN12C,< 1%
same,inhibition of growth at 10 µM,T47D,< 1%
same,inhibition of growth at 10 µM,UACC-62,< 1%
same,inhibition of growth at 10 µM,RXF 393,< 1%
same,inhibition of growth at 10 µM,NCI-H522,< 1%
same,inhibition of growth at 10 µM,SK-OV-3,< 1%
same,inhibition of growth at 10 µM,SK-MEL-2,< 1%
same,inhibition of growth at 10 µM,NCI-H23,< 1%
same,inhibition of growth at 10 µM,MDA-MB-468,< 1%
same,inhibition of growth at 10 µM,KM12,< 1%
same,inhibition of growth at 10 µM,COLO 205,< 1%
same,inhibition of growth at 10 µM,NCI-H226,< 1%
same,inhibition of growth at 10 µM,SF-268,< 1%
same,inhibition of growth at 10 µM,SK-MEL-5,< 1%
same,inhibition of growth at 10 µM,786-0,< 1%
same,inhibition of growth at 10 µM,HT-29,< 1%
same,inhibition of growth at 10 µM,HCT-15,< 1%
same,inhibition of growth at 10 µM,Malme-3M,< 1%
same,inhibition of growth at 10 µM,U-251,< 1%
same,inhibition of growth at 10 µM,ACHN,< 1%
same,inhibition of growth at 10 µM,SNB-19,< 1%
same,inhibition of growth at 10 µM,LOX IMVI,< 1%
same,inhibition of growth at 10 µM,CAKI-1,< 1%
same,inhibition of growth at 10 µM,NCI/ADR-RES,< 1%
same,inhibition of growth at 10 µM,UACC-257,< 1%
same,inhibition of growth at 10 µM,SR,16%
same,inhibition of growth at 10 µM,A549,< 1%
same,inhibition of growth at 10 µM,MDA-MB-231,< 1%
same,inhibition of growth at 10 µM,UO-31,15.6%
same,inhibition of growth at 10 µM,SF-539,< 1%
same,inhibition of growth at 10 µM,HCT-116,< 1%
same,inhibition of growth at 10 µM,SNB-75,15.4%
same,inhibition of growth at 10 µM,HOP-62,< 1%
same,inhibition of growth at 10 µM,BT-549,< 1%
same,inhibition of growth at 10 µM,SK-MEL-28,< 1%
same,inhibition of growth at 10 µM,RPMI-8226,< 1%
same,inhibition of growth at 10 µM,CCRF-CEM,< 1%
same,inhibition of growth at 10 µM,DU-145,< 1%
same,inhibition of growth at 10 µM,MCF7,1%
same,inhibition of growth at 10 µM,PC-3,< 1%
